Among all 96,000 compounds or so, about 140 (0.15%) were called active.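 The calls were made as follows: active = mean replicate inhibition above about 25%, with at least 55% of replicates also reaching it (limit read from the data, passing the limit was not always enough); inconclusive = only one of those two conditions met; inactive = neither condition met.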 The entries come from a sample that favours actives as a whole.
What follows are compounds tested against Lysine-specific demethylase 4C (Homo sapiens) (UniProt Q9H3R0) (assay: inhibitors of GASC-1 (KDM4C) histone demethylase, primary screen, biochemical, single concentration HTS (AID 720574)). Conditions: GST-KDM4C 2-372, H3K9me3 peptide, LANCE TR-FRET; at 12.5 µM; active compounds read high.
Sequence of Lysine-specific demethylase 4C (Homo sapiens) (Q9H3R0 2-372 limits assumed): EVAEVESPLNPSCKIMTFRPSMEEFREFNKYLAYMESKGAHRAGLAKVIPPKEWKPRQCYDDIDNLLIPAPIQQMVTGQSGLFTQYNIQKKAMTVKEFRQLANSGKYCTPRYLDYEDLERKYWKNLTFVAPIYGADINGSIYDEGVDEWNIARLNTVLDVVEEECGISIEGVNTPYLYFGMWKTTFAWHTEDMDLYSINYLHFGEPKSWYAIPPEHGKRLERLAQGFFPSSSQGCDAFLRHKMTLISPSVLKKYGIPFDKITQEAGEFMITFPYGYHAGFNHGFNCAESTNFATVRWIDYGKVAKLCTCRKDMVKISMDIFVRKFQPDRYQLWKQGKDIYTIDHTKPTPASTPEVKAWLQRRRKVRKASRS
How it was run: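 System – N-terminal GST-fused human GASC-1 (KDM4C) fragment, residues 2-372 · Input – enzyme final amount 10 nM · Technique – LANCE TR-FRET, Eu antibody, ULight-streptavidin, EDTA, ex 340 nm, em 618/671 nm · Medium – HEPES buffer, pH 7.5, plus ascorbate · Incubation – enzyme reaction 30 min, then detection 60 min, both room temperature · Reagent – H3K9me3 peptide with Fe(II)/2OG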

inhibition, inactive:
CCS(=O)(=O)Nc1ccc2c(c1)C(=O)N(C)[C@H]1CC[C@@H](CC(=O)N3CCCCC3)O[C@H]1CO2 -0.234%
COc1ccccc1S(=O)(=O)N[C@H]1CC[C@@H](CC(=O)NCc2cc(F)cc(F)c2)O[C@H]1CO -1.06%
CC(=O)N1[C@H](CO)[C@H](c2ccc(-c3ccccc3)cc2)[C@H]1CNC(=O)NC(C)C -0.299%
O=C(Nc1ccccc1)N1CC(=O)N2[C@@H](CO)[C@H](c3ccc(C#CC4CCCC4)cc3)[C@@H]2C1 0.422%
CN(C)CC(=O)N[C@@H]1CC[C@@H](CCn2cc(C3CC3)nn2)O[C@H]1CO -0.3%
CN1C[C@@H]2[C@H](c3ccccc31)[C@@H](CO)N2C(=O)Nc1ccccc1 -1.64%
COc1cccc(C(=O)Nc2ccc3c(c2)C(=O)N(C)[C@@H]2CC[C@@H](CC(=O)NCCCN4CCOCC4)O[C@@H]2CO3)c1 -0.807%
CCCNC(=O)N(C)C[C@H]1Oc2cc(C#C[C@@H](C)O)ccc2S(=O)(=O)N([C@H](C)CO)C[C@H]1C 7.38%
O=C(c1ccccn1)N1CC2(C1)[C@@H](c1ccccc1)[C@@H](CO)N2C(=O)C1CCC1 -1.3%
C/C=C/c1ccccc1[C@@H]1[C@@H](C#N)N(C(=O)Cc2ccccn2)[C@H]1CO 0.483%
Cc1ccc(S(=O)(=O)NCC[C@H]2CC[C@H](NC(=O)c3ccccn3)[C@H](CO)O2)cc1 -1.29%
O=C(NC[C@@H]1N[C@@H](CO)[C@H]1c1ccc(-c2cccnc2)cc1)c1cccc(F)c1 -0.99%
CCC(=O)Nc1ccc2c(c1)C(=O)N(C)[C@@H]1CC[C@H](CC(=O)NCc3ccccc3)O[C@H]1CO2 1.95%
C/C=C/c1ccc([C@H]2[C@@H](CO)N(C(=O)C3CC3)[C@@H]2CNC(=O)NC(C)C)cc1 0.927%
C[C@@H]1CN([C@@H](C)CO)C(=O)Cc2cc(NC(=O)Nc3ccc4c(c3)OCO4)ccc2O[C@H]1CN(C)S(=O)(=O)c1ccccc1 -0.169%
CO[C@@H]1CN(C)C(=O)c2cc(NC(=O)c3cccc(Oc4ccccc4)c3)ccc2OC[C@H](C)NC[C@@H]1C -0.467%
CCNC(=O)Nc1ccc2c(c1)C(=O)N(C)[C@H]1CC[C@@H](CC(=O)N[C@@H](C)c3ccccc3)O[C@H]1CO2 0.198%
C[C@H](CO)N1C[C@H](C)[C@@H](CN(C)Cc2ccc(Oc3ccccc3)cc2)Oc2ccc(NS(=O)(=O)c3ccc(F)cc3)cc2CC1=O -2.45%
CCCN1[C@@H]2c3ccc(-c4ccccc4OC)c(=O)n3C[C@H]1[C@H](CO)[C@H]2C(=O)NCc1ccccn1 0.442%
COc1ccc2c3c(n(C)c2c1)[C@H](CO)NCC31CCN(C(=O)Nc2ccccc2F)CC1 0.753%
COc1ccccc1C#Cc1cnc2c(c1)C(=O)N([C@H](C)CO)C[C@H](C)[C@H](CN(C)S(=O)(=O)c1cn(C)cn1)O2 -1.15%
C[C@@H]1CN([C@@H](C)CO)S(=O)(=O)c2ccc(C#Cc3ccc(F)cc3)cc2O[C@@H]1CN(C)CC1CC1 -2.29%
CN(C)C(=O)[C@@H]1[C@@H](CO)[C@@H]2Cn3c(ccc(C4=CCCC4)c3=O)[C@H]1N2Cc1ccccn1 1.36%
COCC#Cc1ccc([C@H]2[C@H](CO)N3C(=O)CN(C(=O)Nc4ccccc4F)C[C@@H]23)cc1 0.262%
C/C=C/c1ccc([C@H]2[C@@H](CO)N(C(C)=O)[C@H]2CN(C)S(C)(=O)=O)cc1 1.96%
COc1ccc2c3c(n(C)c2c1)[C@H](CO)N(C(=O)NC(C)C)CC31CCN(C(=O)NC(C)C)CC1 0.238%
O=C(C[C@H]1C[C@H]2c3cc(NC(=O)C4CCOCC4)ccc3O[C@H]2[C@@H](CO)O1)NCCN1CCCCC1 1.06%
O=C(CC1CC1)N1[C@@H]2CN(S(=O)(=O)c3ccccc3F)c3ccccc3[C@@H]2[C@@H]1CO 2%
COc1cccc(NC(=O)N[C@@H]2CC[C@H](CC(=O)Nc3ccccc3)O[C@@H]2CO)c1 -0.777%
CCCNC(=O)C[C@@H]1CC[C@H]2[C@H](COc3ccc(NC(=O)CCC)cc3C(=O)N2C)O1 1.75%
Cc1noc(C)c1NC(=O)N[C@@H]1C=C[C@@H](CC(=O)Nc2ccccc2)O[C@H]1CO 1.04%
CCC(=O)Nc1ccc2c(c1)C(=O)N(C)[C@H]1CC[C@H](CC(=O)NCCOC)O[C@@H]1CO2 1.02%
COc1ccc2c3c(n(C)c2c1)[C@H](CO)N(C(=O)NC(C)C)CC31CN(CC2CCCCC2)C1 -0.934%
CCCC(=O)Nc1ccc2c(c1)C(=O)N(C)C[C@H](OC)[C@H](C)CN(C(=O)c1ccccn1)[C@H](C)CO2 0.027%
CCC(=O)N1[C@@H](CO)[C@@H](c2ccccc2)C12CN(C(=O)Cc1ccccc1)C2 7.87%
O=C(c1ccc2c(c1)OCO2)N1CC(=O)N2[C@H](C1)[C@@H](c1ccc(C#Cc3ccccc3)cc1)[C@@H]2CO -2.3%
COc1ccc2c3c([nH]c2c1)[C@@H](CO)N(C(=O)Nc1ccc(F)cc1)CC31CN(S(C)(=O)=O)C1 -0.649%
CC(C)NC(=O)N1C[C@@H]2[C@H](c3ccccc31)[C@@H](CO)N2Cc1ccc(Cl)cc1 1.62%
CS(=O)(=O)N1CC2(C1)[C@H](c1ccccc1)[C@H](CO)N2Cc1ccc(F)cc1 0.43%
C[C@H]1CN([C@@H](C)CO)C(=O)c2cc(C#Cc3ccccc3F)cnc2O[C@@H]1CN(C)C(=O)C1CC1 -1.28%
CCCC(=O)Nc1ccc2c(c1)C(=O)N(C)[C@@H]1CC[C@H](CC(=O)NCCOC)O[C@H]1CO2 0.186%
Cc1cccc(S(=O)(=O)N2C[C@@H](O)COC[C@H]3O[C@H](CC(=O)N4CCN(C)CC4)CC[C@@H]32)c1 -1%
O=C(NC1Cc2ccccc2C1)[C@H]1[C@H](CO)[C@H]2Cn3c(ccc(C4=CCCCC4)c3=O)[C@H]2N1CC1CC1 3.76%
CN1C(=O)c2cc(NC(=O)C3CCC3)ccc2OC[C@@H]2O[C@@H](CC(=O)NCCc3ccncc3)CC[C@H]21 1.45%
CN(C)Cc1cn(CC[C@H]2CC[C@@H](NS(=O)(=O)c3ccccc3)[C@H](CO)O2)nn1 0.714%
CO[C@H]1CN(C)C(=O)c2ccc(NC(=O)C3CCC3)cc2OC[C@H](C)NC[C@@H]1C -0.842%
CCC(=O)N(C)C[C@H]1Oc2ncc(-c3ccccc3OC)cc2C(=O)N([C@H](C)CO)C[C@H]1C 17.4%
CO[C@H]1CC[C@@H]2CCOc3c(C#N)cccc3C(=O)N(C)C[C@@H](OC)[C@H](C)C(=O)N(C)C[C@H]1O2 0.229%
CO[C@H]1CN(C)C(=O)c2ccc(NC(=O)C3CC3)cc2OC[C@H](C)N(CCc2ccccc2)C[C@@H]1C 0.468%
CO[C@@H]1CN(C)C(=O)c2cc(NC(=O)C3CCCC3)ccc2OC[C@H](C)N(C)C[C@@H]1C -0.0185%
O=C(C1CCOCC1)N1C[C@H]2[C@@H](c3ccccc31)[C@@H](CO)N2Cc1ccccc1 2.96%
C[C@H](CO)N1C[C@H](C)[C@@H](CN(C)S(C)(=O)=O)Oc2cc(C#CC3CC3)ccc2S1(=O)=O 4.29%
CN1[C@@H]2CN(C(=O)C3CCCCC3)c3ccccc3[C@@H]2[C@@H]1CO 4.33%
O=C(C[C@H]1CC[C@H]2[C@@H](COC[C@H](O)CN2S(=O)(=O)c2cccc(F)c2)O1)NC1CCC1 0.711%
COc1ccc(NC(=O)N(C)C[C@@H]2Oc3ccc(NS(=O)(=O)c4ccc(C)cc4)cc3CC(=O)N([C@@H](C)CO)C[C@H]2C)cc1 6.92%
COc1ccc(S(=O)(=O)N(C)C[C@H]2Oc3c(NC(=O)CCCCCC(=O)Nc4ccccc4N)cccc3C(=O)N([C@H](C)CO)C[C@H]2C)cc1 0.35%
CO[C@H]1CN(C)C(=O)c2ccc(NC(C)=O)cc2OC[C@@H](C)N(C(=O)CN(C)C)C[C@@H]1C -0.377%
CCCN1C[C@@H](C)[C@@H](OC)CN(C)C(=O)c2ccc(NC(=O)CC(F)(F)F)cc2OC[C@H]1C -0.121%
C[C@@H]1CN([C@@H](C)CO)S(=O)(=O)c2ccc(-c3ccccc3F)cc2O[C@H]1CN(C)Cc1cncnc1 5.07%
COc1ccc2c3c(n(C)c2c1)[C@@H](CO)N(C(=O)Nc1ccc(F)cc1)CC31CN(C(=O)NC(C)C)C1 -0.434%
CC(=O)N1[C@H](CO)[C@@H](c2ccccc2)[C@@H]1CN(CC(C)C)C(=O)c1ccccn1 4.04%
C[C@H](CO)N1C[C@H](C)[C@H](CN(C)CC2CCCCC2)OCCCC[C@H](C)Oc2ccc(NS(=O)(=O)c3ccc(F)cc3)cc2C1=O -1.51%
COc1ccccc1-c1cn(CC[C@@H]2CC[C@H](NC(=O)c3ccccc3F)[C@H](CO)O2)nn1 -1.5%
COc1ccc(CNC(=O)C[C@H]2CC[C@@H]3[C@H](COc4ccc(NC(=O)C5CC5)cc4C(=O)N3C)O2)cc1 0.0505%

— PubChem BioAssay AID720574 (Broad Institute, 2013)
